Source: PMC4445677 (Journal of the American Chemical Society, 2014)
“Also recorded” adds a separate entry of the source.

Legend:
[1] = system: nuclear extracts from human embryonic kidney (HEK) 293T cells; assay: Labeling of ADP-ribosylation protein targets in nuclear extracts; format: biochemical; details: HEK 293T nuclear extracts; for protein labeling in nuclear extracts, NAD+ analogue alone: endogenous ARTDs only, 5-Et-6-a-NAD+ 250 μM, 6-a-NAD+ 100 μM
Outline: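 Nuclear extracts from human HEK 293T cells are treated with a modified NAD+ analogue (250 μM), either alone or with added KA-ARTD1. Parent 6-a-NAD+ alone on extract serves as the positive control for ADP-ribose detection. Labelled targets are detected by click chemistry with biotin–azide and immunoblot, using a Ponceau S-stained membrane as the loading control.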

[2] = system: KA-ARTD2; assay: Auto-ADP-ribosylation, KA-ARTD2; format: biochemical, human; details: lysine to alanine mutant
[3] = system: WT-ARTD1; assay: Auto-ADP-ribosylation by click conjugation to biotin-azide reporter, WT-ARTD1; format: biochemical, human; details: NAD+ analogue as substrate; up to 250 μM for 5-Et-6-a-NAD+
[4] = system: KA-ARTD6; details: lysine to alanine mutant
[5] = system: WT-ARTD2; assay: Auto-ADP-ribosylation, WT-ARTD2; format: biochemical, human; details: up to 250 μM
[6] = system: KA-ARTD1; assay: Auto-ADP-ribosylation by click conjugation to biotin-azide reporter, KA-ARTD1; format: biochemical, human; details: NAD+ analogue as substrate; increasing concentrations
[7] = system: WT-ARTD6; details: up to 250 μM
[8] = target: wild-type ARTD1 (WT-ARTD1) (Homo sapiens, UniProt P09874); assay: Inhibition of ADP-ribose transfer to Histone H1 using 6-a-NAD+; format: biochemical
Chain of wild-type ARTD1 (WT-ARTD1) (P09874 whole entry): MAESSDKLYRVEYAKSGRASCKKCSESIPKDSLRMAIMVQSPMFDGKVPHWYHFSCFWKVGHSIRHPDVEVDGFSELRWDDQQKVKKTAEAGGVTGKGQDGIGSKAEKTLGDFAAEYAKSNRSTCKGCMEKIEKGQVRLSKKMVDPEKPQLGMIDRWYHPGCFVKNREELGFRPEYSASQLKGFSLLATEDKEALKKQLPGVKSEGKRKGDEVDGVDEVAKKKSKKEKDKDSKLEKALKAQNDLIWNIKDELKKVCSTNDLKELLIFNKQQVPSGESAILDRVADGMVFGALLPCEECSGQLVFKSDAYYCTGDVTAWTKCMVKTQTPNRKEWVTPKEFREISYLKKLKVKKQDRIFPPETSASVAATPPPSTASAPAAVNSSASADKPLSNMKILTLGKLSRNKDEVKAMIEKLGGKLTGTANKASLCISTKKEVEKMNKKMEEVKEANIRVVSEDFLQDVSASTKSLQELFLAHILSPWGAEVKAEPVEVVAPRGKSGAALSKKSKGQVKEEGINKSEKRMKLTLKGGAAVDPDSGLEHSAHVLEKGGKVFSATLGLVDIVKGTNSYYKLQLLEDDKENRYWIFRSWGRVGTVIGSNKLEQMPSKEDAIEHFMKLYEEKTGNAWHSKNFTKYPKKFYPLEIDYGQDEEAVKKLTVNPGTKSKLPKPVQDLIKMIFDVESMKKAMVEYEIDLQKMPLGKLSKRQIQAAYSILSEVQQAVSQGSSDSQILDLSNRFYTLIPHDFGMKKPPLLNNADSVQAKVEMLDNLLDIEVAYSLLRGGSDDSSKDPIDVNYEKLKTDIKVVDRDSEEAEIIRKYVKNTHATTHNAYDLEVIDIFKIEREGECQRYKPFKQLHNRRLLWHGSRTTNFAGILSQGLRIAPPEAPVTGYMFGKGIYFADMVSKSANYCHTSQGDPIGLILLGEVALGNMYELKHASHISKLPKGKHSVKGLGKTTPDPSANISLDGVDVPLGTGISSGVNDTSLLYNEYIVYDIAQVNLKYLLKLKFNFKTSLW

[9] = target: K903A ARTD1 (KA-ARTD1) (Homo sapiens, UniProt P09874, K903A); assay: as above; format: biochemical
Chain of K903A ARTD1 (KA-ARTD1) (P09874 whole entry K903A): as the sequence (P09874 whole entry) above, with K903A counted along it

IC50 [8] | IC50 [9] | selectivity for KA-ARTD1 over WT-ARTD1 ([9]; ratio of IC50 values WT-ARTD1 / KA-ARTD1) | Compound | protein labeling in nuclear extracts in the presence of KA-ARTD1 ([1]; 250 μM plus KA-ARTD1) | protein labeling in nuclear extracts, NAD+ analogue alone [1] | modification of KA-ARTD2 [2] | auto-ADPr (modification) of WT-ARTD1 [3] | modification of KA-ARTD6 [4] | modification of WT-ARTD2 [5] | auto-ADPr (modification) of KA-ARTD1 [6] | modification of WT-ARTD6 [7]
 |  |  | 5-Et-6-a-NAD^+ | extensive labeling | no labeling was detected | conferred sensitivity | no modification of WT-ARTD1 was detected | conferred sensitivity | no modification | only mono-ADPr of KA-ARTD1; also recorded: resulted in auto-ADPr of KA-ARTD1 | no modification
 |  |  | 6-alkyne-NAD^+ [6-a-NAD^+, reference compound] |  | labeling of several proteins |  | extensive poly-ADPr of WT-ARTD1 |  |  | only mono-ADPr of KA-ARTD1 | 
2360 ± 368 µM | 165 ± 11 µM | 14 fold | CCc1cncc(C(N)=O)c1 [5-ethyl-nicotinamide] |  |  |  |  |  |  |  | 
